≈ marks a conversion by molar mass, not a printed value.
Legend:
Klebsiella pneumoniae [1] = assay: Inhibitory concentration of compound was tested against gram negative Klebsiella pneumoniae.; format: functional
Summary of the method: (§1)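 MIC by agar dilution on sensitivity test agar with serial twofold antibiotic dilutions. The inoculum was an overnight tryptose broth culture diluted to about 10⁶ cells/mL. Plates were incubated at 37 °C for 18-20 h. MIC was the lowest concentration inhibiting visible growth.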

[2] = biological target: T1, Beta-lactamase (Klebsiella oxytoca) (UniProt Q8RT60); assay: Hydrolysis rate by beta-lactamase of Klebsiella sp. 363 relative to cephaloridine (100)
T1 sequence (whole entry): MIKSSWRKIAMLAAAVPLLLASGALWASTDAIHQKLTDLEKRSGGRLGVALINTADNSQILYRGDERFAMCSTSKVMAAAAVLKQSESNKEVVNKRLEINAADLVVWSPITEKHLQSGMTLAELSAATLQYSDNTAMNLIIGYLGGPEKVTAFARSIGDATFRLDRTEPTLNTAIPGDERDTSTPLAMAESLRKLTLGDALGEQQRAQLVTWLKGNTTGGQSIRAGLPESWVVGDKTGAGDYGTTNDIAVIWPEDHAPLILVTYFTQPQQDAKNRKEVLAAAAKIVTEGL
Summary of the method: (§2)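 Constitutive producers were grown statically in nutrient phosphate broth at 37 °C for 16 h, then sonicated. Enzyme was partially purified on DEAE-Sephadex A-25 (phosphate gradient, 0.01 M pH 8.0 to 0.5 M pH 6.2). Assay conditions: 0.1 M potassium phosphate pH 7.0, 30 °C, 0.001% gelatin in enzyme diluent, 100 μM final substrate. Hydrolysis rate was taken from the slope of UV absorbance decrease, with cephaloridine set to 100.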

Escherichia coli [3] = assay: Inhibitory concentration of compound was tested against gram negative Escherichia coli H organism.; format: functional; summary of the method: as §1
[4] = biological target: Beta-lactamase (Escherichia coli K-12) (UniProt P00811); assay: Hydrolysis rate by the beta-lactamase from Escherichia coli 6 relative to cephaloridine.
Summary of the method: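 Cells were grown statically in nutrient phosphate broth for 16 h at 37 °C and disrupted ultrasonically. β-lactamase was partially purified on CM-Sephadex C-50. Substrate (100 μM final) was hydrolysed in 0.1 M potassium phosphate pH 7.0 at 30 °C, with the enzyme diluted in buffer containing 0.001% gelatin. Rate came from the slope of UV optical density decrease and was expressed relative to cephaloridine = 100.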

[5] = test system: Beta-lactamase (Proteus vulgaris); assay: Hydrolysis rate by the beta-lactamase from Proteus vulgaris 31 relative to cephaloridine.
Klebsiella pneumoniae [6] = assay: (§3) Inhibitory concentration of compound was tested against gram negative Klebsiella sp 363.; format: functional; summary of the method: as §1
Proteus mirabilis [7] = assay: Inhibitory concentration of compound was tested against gram negative Proteus mirabilis PR-4.; format: functional; summary of the method: as §1
Escherichia coli [8] = assay: Inhibitory concentration of compound was tested against gram negative Escherichia coli 73.; format: functional; summary of the method: as §1
Escherichia coli [9] = assay: Inhibitory concentration of compound was tested against gram negative Escherichia coli NIH JC-2.; format: functional; summary of the method: as §1
[10] = biological target: Beta-lactamase TEM (Escherichia coli) (UniProt P62593); assay: Hydrolysis rate by the beta-lactamase from Escherichia coli W3110 RTEM relative to cephaloridine.; summary of the method: as §2
Klebsiella pneumoniae [11] = assay: Inhibitory concentration of compound was tested against gram negative Klebsiella pneumoniae
Escherichia coli [12] = assay: Inhibitory concentration of compound was tested against gram negative Escherichia coli NIH JC-2; format: functional; summary of the method: as §1
[13] = test system: Beta-lactamase (Klebsiella sp.); assay: Hydrolysis rate by the beta-lactamase from Klebsiella sp. 363 relative to cephaloridine (100)
Klebsiella = assay: as §3; format: functional; summary of the method: as §1
Escherichia coli [14] = assay: Inhibitory concentration of compound was tested against gram negative Escherichia coli H organism; format: functional; summary of the method: as §1
Proteus mirabilis [15] = assay: Inhibitory concentration of compound was tested against gram negative Proteus mirabilis PR-4.

Beta-lactamase (Escherichia coli K-12), sequence (P00811 whole entry): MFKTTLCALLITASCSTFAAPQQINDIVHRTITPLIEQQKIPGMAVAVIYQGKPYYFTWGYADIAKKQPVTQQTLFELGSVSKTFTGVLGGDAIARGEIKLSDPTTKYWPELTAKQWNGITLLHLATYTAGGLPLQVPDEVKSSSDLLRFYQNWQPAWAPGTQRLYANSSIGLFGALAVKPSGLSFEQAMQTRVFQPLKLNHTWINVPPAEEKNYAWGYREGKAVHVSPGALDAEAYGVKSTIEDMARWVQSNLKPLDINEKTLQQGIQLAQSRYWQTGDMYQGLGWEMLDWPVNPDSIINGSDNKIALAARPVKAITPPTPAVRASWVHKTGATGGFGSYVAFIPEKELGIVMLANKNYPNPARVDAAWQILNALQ
Beta-lactamase TEM (Escherichia coli), sequence (P62593 whole entry): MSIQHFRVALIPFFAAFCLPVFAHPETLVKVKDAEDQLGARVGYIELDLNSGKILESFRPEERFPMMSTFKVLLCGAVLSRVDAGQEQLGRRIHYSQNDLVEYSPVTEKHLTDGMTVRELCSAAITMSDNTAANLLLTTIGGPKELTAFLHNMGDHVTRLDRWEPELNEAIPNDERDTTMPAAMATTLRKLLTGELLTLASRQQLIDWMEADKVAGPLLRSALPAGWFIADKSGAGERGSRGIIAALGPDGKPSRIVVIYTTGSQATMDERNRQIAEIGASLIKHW

Compound | MIC (Klebsiella pneumoniae [1]) [µg/mL] | Relative hydrolysis rate [2] | MIC (Escherichia coli [3]) [µg/mL] | Relative hydrolysis rate [4] | Relative hydrolysis rate [5] | MIC (Klebsiella pneumoniae [6]) [µg/mL] | MIC (Proteus mirabilis [7]) [µg/mL] | MIC (Escherichia coli [8]) [µg/mL] | MIC (Escherichia coli [9]) [µg/mL] | Relative hydrolysis rate [10] | MIC (Klebsiella pneumoniae [11]) [µg/mL] | MIC (Escherichia coli [12]) [µg/mL] | Relative hydrolysis rate [13] | MIC (Klebsiella) [µg/mL] | MIC (Escherichia coli [14]) [µg/mL] | MIC (Proteus mirabilis [15]) [µg/mL]
CC1=C(C(=O)O)N2C(=O)C(NC(=O)CSC(F)(F)F)C2OC1 (centres undefined) | 6.25 (≈ 18.4 µM) | 100 | 3.13 (≈ 9.2 µM) | 910 | 500 | > 100 | 25 (≈ 73.5 µM) | 100 (≈ 294 µM) | 6.25 (≈ 18.4 µM) | 18 |  |  |  |  |  | 
Cn1nnnc1SCC1=C(C(=O)O)N2C(=O)C(NC(=O)Cc3ccc(O)cc3)C2SC1 (centres undefined) | 1.56 (≈ 3.37 µM) | 120 | 0.78 (≈ 1.69 µM) | 360 | 410 | 100 (≈ 216 µM) | 1.56 (≈ 3.37 µM) | 25 (≈ 54.1 µM) | 3.13 (≈ 6.77 µM) | 39 |  |  |  |  |  | 
Cn1nnnc1SCC1=C(C(=O)O)N2C(=O)C(NC(=O)C(O)c3ccccc3)C2SC1 (centres undefined) | 0.39 (≈ 0.843 µM) | 130 | 0.2 (≈ 0.432 µM) | 14 |  | > 100 | 0.78 (≈ 1.69 µM) | 25 (≈ 54.1 µM) | 0.39 (≈ 0.843 µM) | 55 |  |  |  |  |  | 
CC1=C(C(=O)O)N2C(=O)C(NC(=O)CSC(F)(F)F)C2SC1 (centres undefined) |  |  |  | 750 | 160 |  |  | > 100 |  | 1.5 | 50 (≈ 140 µM) | 50 (≈ 140 µM) | 6.2 | > 100 | 25 (≈ 70.2 µM) | 50 (≈ 140 µM)
Cn1nnnc1SCC1=C(C(=O)O)N2C(=O)C(NC(=O)/C(=N\O)c3ccc(NS(C)(=O)=O)cc3)C2SC1 (centres undefined) | 1.56 (≈ 2.74 µM) | 35 | 0.78 (≈ 1.37 µM) | 2.2 | 170 | > 100 | 6.25 (≈ 11 µM) | 50 (≈ 87.9 µM) | 0.78 (≈ 1.37 µM) | 34 |  |  |  |  |  | 
CCN1CCN(C(=O)NC(C(=O)NC2C(=O)N3C(C(=O)O)=C(CSc4nnnn4C)COC23)c2ccc(OC(N)=O)cc2)C(=O)C1=O (centres undefined) | ≤ 0.013 | 0.69 | ≤ 0.013 | 10 | 34 | 12.5 (≈ 18.6 µM) | 0.2 (≈ 0.297 µM) | 12.5 (≈ 18.6 µM) | ≤ 0.013 | 110 |  |  |  |  |  | 
Cc1nnc(SCC2=C(C(=O)O)N3C(=O)C(NC(=O)Cn4cnnn4)C3OC2)s1 (centres undefined) | 1.56 (≈ 3.56 µM) | 380 | 0.78 (≈ 1.78 µM) | 150 | 1200 | > 100 | 1.56 (≈ 3.56 µM) | > 100 | 0.78 (≈ 1.78 µM) | 620 |  |  |  |  |  | 
Cn1nnnc1SCC1=C(C(=O)O)N2C(=O)C(NC(=O)C(O)c3ccccc3)C2OC1 (centres undefined) | 0.05 (≈ 0.112 µM) | 360 | 0.05 (≈ 0.112 µM) | 39 | 300 | 100 (≈ 224 µM) | 0.1 (≈ 0.224 µM) | > 100 | 0.05 (≈ 0.112 µM) | 370 |  |  |  |  |  | 
Cn1nnnc1SCC1=C(C(=O)O)N2C(=O)C(NC(=O)Cc3csc(N)n3)C2OC1 (centres undefined) | 0.2 (≈ 0.442 µM) | 240 | 0.1 (≈ 0.221 µM) | 360 | 770 | > 100 | 0.2 (≈ 0.442 µM) | > 100 | 0.2 (≈ 0.442 µM) | 350 |  |  |  |  |  | 

Reference: ChEMBL document CHEMBL1121719, “1-Oxacephalosporins: enhancement of beta-lactam reactivity and antibacterial activity” (1981)
